Results pooled from the literature.
Lines come from different studies, so protocols differ.
Target: Dual specificity protein kinase CLK2 (CLK2, Homo sapiens, UniProt P49760)

SMILES | observed | action | technique | tested at | measurement | value
Cn1cncc1[C@@](O)(COc1ccc(C#N)cc1-c1ccc(OC(F)(F)F)cc1)c1ccc(C#N)cc1 | cell-free assay | – | competition with immobilised ligand | 1 µM | remaining binding | 90%
CC(C)(C)c1cc(C=C(C#N)C#N)cc(Br)c1O | enzyme activity | inhibitor | – | 0.5 µM | remaining activity | 104%
Nc1ncc(-c2nc(N3CCOCC3)nc(N3CCOCC3)n2)c(C(F)F)n1 | binding | – | competition with immobilised ligand | 10 µM | remaining binding | 41%
O=c1[nH]c2ccccc2n1C1CCN(Cc2ccc(-c3[nH]c4cc5ncnc5cc4nc3-c3ccccc3)cc2)CC1 | cell-free assay | – | – | 0.5 µM | remaining signal | 114%
COc1cc(Nc2ncc(F)c(Nc3ccc4c(n3)NC(=O)C(C)(C)O4)n2)cc(OC)c1OC | binding | – | competition with immobilised ligand | 10 µM | inhibition | 84%
Cn1cc(-c2cccc(N3CCc4c(sc5c4CC(C)(C)C5)C3=O)c2CO)cc(Nc2ccncn2)c1=O | enzyme activity | inhibitor | – | 1 µM | inhibition | 4%
Cc1nn(C)cc1-c1nc2c(N3CCN(Cc4ccc(Cl)cc4)CC3)c(Cl)cnc2[nH]1 | binding | – | competition with immobilised ligand | 1 µM | remaining binding | 77%
C#Cc1n[nH]c2c(-c3cn([C@@H](C)c4ccccn4)c(=O)[nH]c3=O)cc(F)cc12 | enzyme activity | inhibitor | – | 0.1 µM | inhibition | 7.4%
N#CC1(c2ccccn2)CCN(Cc2cc(C(=O)O)c(=O)n3ccccc23)CC1 | cell-free assay | – | competition with immobilised ligand | 1 µM | remaining binding | 100%
Cn1cc(-c2cc(F)cc(N3CCn4c(cc5c4CCCC5)C3=O)c2CO)cc(Nc2ccc(N3CCN(C4COC4)CC3)cn2)c1=O | enzyme activity | inhibitor | – | 0.1 µM | inhibition | 7%
COc1ncccc1-c1cnn2ccc(N3CCN(C(=O)OC(C)C)CC3)nc12 | binding | – | competition with immobilised ligand | 1 µM | remaining binding | 100%
